Results on ten compounds are retold here after ChEMBL document CHEMBL1129396, “2-amino-4-oxo-5-substituted-pyrrolo[2,3-d]pyrimidines as nonclassical antifolate inhibitors of thymidylate synthase” (J Med Chem, 1996).

The target of test [1] is T1, Dihydrofolate reductase (Rattus norvegicus, UniProt Q920D2).
T1 sequence (Q920D2 whole entry): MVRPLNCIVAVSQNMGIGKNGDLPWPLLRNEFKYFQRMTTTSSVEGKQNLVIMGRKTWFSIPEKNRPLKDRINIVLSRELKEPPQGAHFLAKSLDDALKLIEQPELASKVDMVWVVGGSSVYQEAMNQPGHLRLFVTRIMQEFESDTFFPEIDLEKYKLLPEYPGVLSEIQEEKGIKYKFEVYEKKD
In words: The inhibitory concentration of compound against Dihydrofolate reductases on rat liver. The method, boiled down: (§1)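 Run at 37 °C with 90 µM dihydrofolic acid as substrate and 119 µM NADPH as cofactor, in the presence of 150 mM KCl.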

The target in test [2] is T2, Bifunctional dihydrofolate reductase-thymidylate synthase (Toxoplasma gondii, UniProt Q07422).
T2 sequence (Q07422 whole entry): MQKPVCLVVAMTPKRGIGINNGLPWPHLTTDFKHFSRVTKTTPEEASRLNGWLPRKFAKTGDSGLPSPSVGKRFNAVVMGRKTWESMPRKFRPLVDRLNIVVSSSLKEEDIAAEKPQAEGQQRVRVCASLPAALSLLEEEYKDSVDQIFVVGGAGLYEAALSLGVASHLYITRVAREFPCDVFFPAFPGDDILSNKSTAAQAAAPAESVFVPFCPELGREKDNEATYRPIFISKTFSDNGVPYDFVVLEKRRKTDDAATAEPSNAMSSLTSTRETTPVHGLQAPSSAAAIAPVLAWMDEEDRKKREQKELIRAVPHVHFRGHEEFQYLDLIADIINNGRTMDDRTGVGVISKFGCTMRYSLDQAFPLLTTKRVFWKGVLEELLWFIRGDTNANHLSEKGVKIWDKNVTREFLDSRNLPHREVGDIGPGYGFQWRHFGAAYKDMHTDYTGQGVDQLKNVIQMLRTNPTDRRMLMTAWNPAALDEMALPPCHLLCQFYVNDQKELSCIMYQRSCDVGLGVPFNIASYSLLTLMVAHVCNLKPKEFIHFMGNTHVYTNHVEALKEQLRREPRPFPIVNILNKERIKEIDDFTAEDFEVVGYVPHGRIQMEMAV
In words: The inhibitory concentration of compound against Dihydrofolate reductases on Toxoplasma gondii. The method, boiled down:
as §1

The target in test [3] is Thymidylate synthase (Escherichia coli, UniProt C3SWJ7). In words: The inhibitory concentration of compound was evaluated on Escherichia coli Thymidylate synthase.
Test [4] has as its target Thymidylate synthase (Homo sapiens, UniProt P04818). In words: The inhibitory concentration of compound was evaluated on Human Thymidylate synthase.
Test [5] addresses T3, Thymidylate synthase (Lactobacillus casei, UniProt P00469).
T3 sequence (P00469 whole entry): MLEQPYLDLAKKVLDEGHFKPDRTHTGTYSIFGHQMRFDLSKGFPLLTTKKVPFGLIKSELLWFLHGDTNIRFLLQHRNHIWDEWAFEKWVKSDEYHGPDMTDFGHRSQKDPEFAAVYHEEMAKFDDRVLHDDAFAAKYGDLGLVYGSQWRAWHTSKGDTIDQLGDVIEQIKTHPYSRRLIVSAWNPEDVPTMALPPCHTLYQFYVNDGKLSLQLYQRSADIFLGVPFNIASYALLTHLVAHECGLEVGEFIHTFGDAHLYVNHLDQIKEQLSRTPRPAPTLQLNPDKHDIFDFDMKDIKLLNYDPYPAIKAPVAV
In words: The inhibitory concentration of compound was evaluated on Lactobacillus casei Thymidylate synthase. Set-up: species or system Lacticaseibacillus casei.

In test [6] the test system is Squamous carcinoma cell line. Briefly: Growth inhibition of the FaDu Human Squamous Cell carcinoma cell line. It counts as functional, cell-based.
Test [7] addresses Thymidylate synthase (Escherichia coli) (UniProt C3SWJ7). Briefly: Percent inhibition of Thymidylate synthase in Escherichia coli. As to conditions: concentration not given here.
The target in test [8] is T4, Thymidylate synthase (Lactobacillus casei) (UniProt P00469).
T4 sequence (whole entry): T3 sequence (P00469 whole entry)
In words: Percent inhibition of Thymidylate synthase in Lactobacillus casei. As to conditions: Lacticaseibacillus casei; concentration not given here.

Test [9] concerns the target T1, Dihydrofolate reductase. Briefly: The inhibitory concentration of compound against Dihydrofolate reductases on rat liver (rl). It counts as tissue-based. The method, boiled down:
as §1

Thymidylate synthase (Homo sapiens, UniProt P04818), sequence (P04818 whole entry): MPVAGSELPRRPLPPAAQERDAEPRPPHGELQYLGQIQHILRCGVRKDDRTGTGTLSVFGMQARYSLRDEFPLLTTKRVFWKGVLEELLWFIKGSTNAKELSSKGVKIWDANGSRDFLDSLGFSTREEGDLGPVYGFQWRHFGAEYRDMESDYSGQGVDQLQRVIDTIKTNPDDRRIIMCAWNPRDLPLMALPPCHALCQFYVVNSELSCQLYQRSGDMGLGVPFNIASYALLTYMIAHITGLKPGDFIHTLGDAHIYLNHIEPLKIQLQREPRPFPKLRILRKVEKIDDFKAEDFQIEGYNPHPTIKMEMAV
Thymidylate synthase (Escherichia coli), sequence (C3SWJ7 1-264): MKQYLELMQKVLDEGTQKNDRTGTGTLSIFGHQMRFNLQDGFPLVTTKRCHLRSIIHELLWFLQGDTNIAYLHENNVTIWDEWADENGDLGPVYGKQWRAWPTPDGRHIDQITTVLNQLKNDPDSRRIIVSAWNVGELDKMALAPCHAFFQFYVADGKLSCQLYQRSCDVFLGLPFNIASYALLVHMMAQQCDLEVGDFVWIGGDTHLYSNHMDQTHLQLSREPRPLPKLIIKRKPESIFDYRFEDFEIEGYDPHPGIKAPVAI
Thymidylate synthase (Escherichia coli, UniProt C3SWJ7), sequence (C3SWJ7 whole entry): as the sequence (C3SWJ7 1-264) above

What is called IC50 is the concentration that gives 50% inhibition. Low readings indicate greater potency, high ones weaker potency. As for `COc1ccc(Sc2c(C)[nH]c3nc(N)[nH]c(=O)c23)cc1OC`, the IC50 on Dihydrofolate reductase [1] was over 21 µM; in test [2] it was 20 µM.

`Cc1[nH]c2nc(N)[nH]c(=O)c2c1Sc1ccc2ccccc2c1`: the IC50 at Thymidylate synthase [3] is over 25 µM; at Thymidylate synthase [4], 2 µM; at Thymidylate synthase [5], over 25 µM.

Usually EC50 stands for the concentration needed to bring the measured effect to its halfway point. High values mean lower potency in that assay, low ones higher potency in that assay. Take `Cc1[nH]c2nc(N)[nH]c(=O)c2c1Sc1ccc([N+](=O)[O-])cc1`: the figures for the IC50 (at Dihydrofolate reductase [1]; in test [2]) were 7470 µM and 244 µM, respectively. The compound also came in with an EC50 in [6] of 1.5 µM.

The term inhibition denotes the relative decrease from the control value, in per cent. Low values mean a weak effect, high ones a strong effect. With `Cc1[nH]c2nc(N)nc(O)c2c1Sc1ccccc1`, the figures for the IC50 on Thymidylate synthase [3], on Thymidylate synthase [4] and against Thymidylate synthase [5] were over 30 µM, 30 µM and over 30 µM, respectively. The inhibition in [7] was 30%. In test [6], this compound came in with an EC50 of over 10 µM.

Consider `COc1ccc(Sc2c(C)[nH]c3nc(N)nc(O)c23)cc1OC`, for which the inhibition in [7] turned out to be 30%. In addition, the EC50 in test [6] is over 10 µM.

In turn, `CN(Cc1ccc(S(=O)(=O)N2CCOCC2)cc1)c1ccc2c3c(cccc13)C(N)=N2` came in with an EC50 in [6] of 1 µM.

Turning to `Cc1[nH]c2nc(N)nc(O)c2c1Sc1ccc2ccccc2c1`, the inhibition in test [7] was 36%; in test [8], 32%.

As to `Cc1[nH]c2nc(N)nc(O)c2c1Sc1ccc(Cl)cc1`, the figures for the IC50 (on Dihydrofolate reductase [9]; in test [2]) were 24.6 µM and 3.1 µM, respectively. For the same compound, the EC50 in test [6] was 6.7 µM.

Take `Cc1[nH]c2nc(N)[nH]c(=O)c2c1Sc1ccc(Cl)c(Cl)c1`: the figures for the IC50 (on Dihydrofolate reductase [1]; in test [2]) were over 20 µM and 11.7 µM, respectively.

`Cc1[nH]c2nc(N)nc(O)c2c1Sc1ccncc1`: the values for the IC50 against Thymidylate synthase [3], on Thymidylate synthase [4] and on Thymidylate synthase [5] were over 29 µM, 0.34 µM and 100 µM, respectively.
